ChEMBL document CHEMBL3627632, “Novel 1,4-naphthoquinone-based sulfonamides: Synthesis, QSAR, anticancer and antimalarial studies” (Eur J Med Chem, 2015)

Experiments:
[1] = Cytotoxicity against human MOLT3 cells after 48 hrs by XTT assay; format: functional, cell-based; conditions: MOLT-3, 48 h
Procedure, shortened: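 Suspension MOLT-3 cells seeded at 10,000-20,000 per well and preincubated 24 h at 37 °C, 5% CO2. Compound serial dilutions added in an equal volume of medium, DMSO as negative control, then 48 h. Surviving cells measured by XTT. IC50 is the concentration inhibiting growth 50% relative to the DMSO control.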

Vero = test: Cytotoxicity against African green monkey Vero cells after 4 days by GFP detection method; format: cell-based; conditions: Chlorocebus sabaeus, 96 h
Procedure, shortened: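 Vero cells stably transfected with pEGFP-N1, kept in MEM with 10% heat-inactivated FBS, 2 mM L-glutamine, 1 mM pyruvate, 0.8 mg/mL geneticin at 37 °C, 5% CO2. Cells at 3.3 × 10^4 cells/mL added to compounds prediluted in 0.5% DMSO, 384-well, 4 days. GFP fluorescence read at ex 485/em 535 nm, day-0 background subtracted. IC50 from 6-point 3-fold dilution curves.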

HepG2 = test: Cytotoxicity against human HepG2 cells after 48 hrs by MTT assay; format: functional, cell-based; conditions: HepG2, 48 h
Procedure, shortened: (§1)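 Adherent cells seeded at 10,000-20,000 per well and preincubated 24 h at 37 °C, 5% CO2. Serial dilutions of compound added in an equal volume of medium, DMSO as negative control, then 48 h further incubation. Surviving cells measured by MTT. IC50 is the concentration giving 50% growth inhibition relative to the DMSO control.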

Plasmodium falciparum = test: Antimalarial activity against multidrug-resistant Plasmodium falciparum K1 infected in human erythrocytes after 48 hrs by [3H]hypoxanthine incorporation assay; format: functional, organism-based
Procedure, shortened: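 K1 parasites kept in RPMI 1640 with 20 mM HEPES, 32 mM NaHCO3, 10% human serum and 3% erythrocytes, at 37 °C under 3% CO2. Ring-stage culture (1.5% haematocrit, 1% parasitemia) was exposed to compound for 24 h at 0.1% DMSO final. 0.5 µCi [3H]hypoxanthine was then added for a further 24 h. Incorporation was scintillation-counted, and growth was expressed as treated/untreated cpm ×100.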

A549 = test: Cytotoxicity against human A549 cells after 48 hrs by MTT assay; format: functional, cell-based; conditions: A549, 48 h
Procedure, shortened: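 Adherent cells seeded at 10,000-20,000 per well and preincubated 24 h at 37 °C, 5% CO2. Serial dilutions of compound added in an equal volume of medium, DMSO as negative control, then 48 h further incubation. Surviving cells measured by MTT.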

[2] = Cytotoxicity against HuCCa1 cells after 48 hrs by MTT assay; format: functional, cell-based; conditions: Homo sapiens, HuCC-A1, 48 h; procedure, shortened: as §1
[3] = Plasmodium falciparum, K1, read-out: IC50

SMILES	IC50 [1] [µM]	IC50 (Vero) [µM]	IC50 (HepG2) [µM]	IC50 (Plasmodium falciparum)	IC50 (A549) [µM]	IC50 [2] [µM]	IC50 (Plasmodium falciparum; [3]) [µM]
O=C1C(Cl)=C(Nc2ccc(S(=O)(=O)NCCc3ccccn3)cc2)C(=O)c2ccccc21	1.37	99.9	10.3	Not Active	31.4	5.88	–
O=C1C(Cl)=C(Nc2ccc(S(=O)(=O)NCCc3ccccc3)cc2)C(=O)c2ccccc21	2.18	> 107	6.27	Not Active	11.2	4.93	–
COc1ccc(CCNS(=O)(=O)c2ccc(NC3=C(Cl)C(=O)c4ccccc4C3=O)cc2)cc1OC	2.05	21.1	6.07	–	13	5.5	9.96
O=C1C(Cl)=C(Nc2ccc(S(=O)(=O)NCc3ccccn3)cc2)C(=O)c2ccccc21	1.37	10.8	3.3	Not Active	5.88	5	–
O=C1C(Cl)=C(Nc2ccc(S(=O)(=O)N3CCc4ccccc4C3)cc2)C(=O)c2ccccc21	8.56	20.3	36.9	–	48.4	57.8	14.7
COc1cc2c(cc1OC)CN(S(=O)(=O)c1ccc(NC3=C(Cl)C(=O)c4ccccc4C3=O)cc1)CC2	1.73	0.944	14.4	–	20.2	5.21	2.8
O=C1C(Cl)=C(Nc2cccc(S(=O)(=O)NCCc3ccccn3)c2)C(=O)c2ccccc21	2.2	20.2	5.13	Not Active	3.93	5.77	–
O=C1C(Cl)=C(Nc2cccc(S(=O)(=O)NCCc3ccccc3)c2)C(=O)c2ccccc21	3.3	3.85	12.8	–	31.1	9.47	6.3
COc1ccc(CCNS(=O)(=O)c2cccc(NC3=C(Cl)C(=O)c4ccccc4C3=O)c2)cc1OC	4.95	3.76	9.49	–	27.2	8.5	10.1
O=C1C(Cl)=C(Nc2cccc(S(=O)(=O)NCc3ccccn3)c2)C(=O)c2ccccc21	2.38	2.82	4.56	Not Active	2.31	3.66	–
O=C1C(Cl)=C(Nc2cccc(S(=O)(=O)N3CCc4ccccc4C3)c2)C(=O)c2ccccc21	1.92	4.2	11	–	21.9	6.08	7.27
COc1cc2c(cc1OC)CN(S(=O)(=O)c1cccc(NC3=C(Cl)C(=O)c4ccccc4C3=O)c1)CC2	2.34	11.2	43.3	–	63.1	26.4	8.79
O[C@@H](c1cc(C(F)(F)F)nc2c(C(F)(F)F)cccc12)[C@H]1CCCCN1 (relative stereo) [(S,R)-MEFLOQUINE]	–	–	–	–	–	–	0.0269
C[C@H]1[C@@H](O)O[C@@H]2O[C@@]3(C)CC[C@H]4[C@H](C)CC[C@@H]1[C@@]24OO3 [ARTENIMOL]	–	–	–	–	–	–	0.00142
COc1cccc2c1C(=O)c1c(O)c3c(c(O)c1C2=O)C[C@@](O)(C(=O)CO)C[C@@H]3O[C@H]1C[C@H](N)[C@H](O)[C@H](C)O1 [DOXORUBICIN]	–	–	–	–	–	0.42	–
Cc1c2ccncc2c(C)c2c1[nH]c1ccccc12 [ELLIPTECINE]	–	4.05	–	–	–	–	–
COc1cc([C@@H]2c3cc4c(cc3[C@@H](O[C@@H]3O[C@@H]5CO[C@@H](C)O[C@H]5[C@H](O)[C@H]3O)[C@H]3COC(=O)[C@H]23)OCO4)cc(OC)c1O [ETOPOSIDE]	0.041	–	34	–	–	–	–
